Tested on: HEK-293T
Assay: Multiplex assay against HEK293T
Type: toxicity, cell-based
Conditions: human
Procedure, shortened: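 Live cells were stained at seeding with Hoechst33342, BioTracker Green Microtubule Cytoskeleton Dye, MitoTracker Red and Annexin V Alexa Fluor 680, then imaged on a CQ1 microscope at 37°C and 5% CO2 after compound addition. CellPathfinder machine-learning gating split cells into Hoechst high-intensity objects or normal cells. Normal cells were split into healthy, pyknosed or fragmented nuclei, and pyknosed cells into mitotic or apoptotic. Tubulin, mitochondrial-mass and membrane-permeability phenotypes are per cents of healthy-nucleus cells.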

[1] = 12 h, 1 µM, compound concentration 1 uM, replicate 1
[2] = 12 h, 1 µM, compound concentration 1 uM, replicate 2
[3] = 12 h, 10 µM, compound concentration 10 uM, replicate 1
[4] = 12 h, 10 µM, compound concentration 10 uM, replicate 2
[5] = 24 h, 1 µM, compound concentration 1 uM, replicate 1
[6] = 24 h, 1 µM, compound concentration 1 uM, replicate 2
[7] = 24 h, 10 µM, compound concentration 10 uM, replicate 1
[8] = 24 h, 10 µM, compound concentration 10 uM, replicate 2
[9] = 48 h, 1 µM, compound concentration 1 uM, replicate 1
[10] = 48 h, 1 µM, compound concentration 1 uM, replicate 2
[11] = 48 h, 10 µM, compound concentration 10 uM, replicate 1
[12] = 48 h, 10 µM, compound concentration 10 uM, replicate 2

Cc1nn(C)c2nc(NNC(=O)Nc3cc(Cl)nc(Cl)c3)cc(C(C)C)c12
Population Apoptotic (%) [1]: 27%
Population Fragmented Nuclei (%) [1]: 5%
Population Healthy Nuclei (%) [1]: 77%
Population Hoechst High Intensity Objects (%) [1]: 5%
Population Membrane Permeable-Phenotype (%) [1]: 0%
Population Mitochondria Different-Phenotype (%) [1]: 37%
Population Mitotic Cells (%) [1]: 72%
Population Normal (%) [1]: 94%
Population Pyknosed Nuclei (%) [1]: 16%
Population Tubulin-Different-Phenotype (%) [1]: 26%
Total Cell Count [1]: 467
Population Apoptotic (%) [2]: 40%
Population Healthy Nuclei (%) [2]: 81%
Population Hoechst High Intensity Objects (%) [2]: 2%
Population Mitochondria Different-Phenotype (%) [2]: 59%
Population Mitotic Cells (%) [2]: 60%
Population Normal (%) [2]: 97%
Population Pyknosed Nuclei (%) [2]: 13%
Population Tubulin-Different-Phenotype (%) [2]: 25%
Total Cell Count [2]: 383
Population Apoptotic (%) [3]: 55%
Population Fragmented Nuclei (%) [3]: 5%
Population Healthy Nuclei (%) [3]: 61%
Population Hoechst High Intensity Objects (%) [3]: 12%
Population Membrane Permeable-Phenotype (%) [3]: 1%
Population Mitochondria Different-Phenotype (%) [3]: 79%
Population Mitotic Cells (%) [3]: 44%
Population Normal (%) [3]: 88%
Population Pyknosed Nuclei (%) [3]: 32%
Population Tubulin-Different-Phenotype (%) [3]: 80%
Total Cell Count [3]: 300
Population Apoptotic (%) [4]: 46%
Population Fragmented Nuclei (%) [4]: 4%
Population Healthy Nuclei (%) [4]: 74%
Population Hoechst High Intensity Objects (%) [4]: 3%
Population Mitochondria Different-Phenotype (%) [4]: 84%
Population Mitotic Cells (%) [4]: 53%
Population Normal (%) [4]: 96%
Population Pyknosed Nuclei (%) [4]: 21%
Population Tubulin-Different-Phenotype (%) [4]: 75%
Total Cell Count [4]: 396
Population Apoptotic (%) [5]: 31%
Population Fragmented Nuclei (%) [5]: 9%
Population Healthy Nuclei (%) [5]: 78%
Population Hoechst High Intensity Objects (%) [5]: 3%
Population Membrane Permeable-Phenotype (%) [5]: 0%
Population Mitochondria Different-Phenotype (%) [5]: 27%
Population Mitotic Cells (%) [5]: 68%
Population Normal (%) [5]: 96%
Population Pyknosed Nuclei (%) [5]: 11%
Population Tubulin-Different-Phenotype (%) [5]: 20%
Total Cell Count [5]: 608
Population Fragmented Nuclei (%) [6]: 6%
Population Healthy Nuclei (%) [6]: 82%
Population Hoechst High Intensity Objects (%) [6]: 1%
Population Mitochondria Different-Phenotype (%) [6]: 37%
Population Normal (%) [6]: 98%
Population Tubulin-Different-Phenotype (%) [6]: 19%
Total Cell Count [6]: 512
Population Apoptotic (%) [7]: 59%
Population Fragmented Nuclei (%) [7]: 10%
Population Healthy Nuclei (%) [7]: 66%
Population Hoechst High Intensity Objects (%) [7]: 5%
Population Membrane Permeable-Phenotype (%) [7]: 0%
Population Mitochondria Different-Phenotype (%) [7]: 78%
Population Mitotic Cells (%) [7]: 40%
Population Normal (%) [7]: 94%
Population Pyknosed Nuclei (%) [7]: 22%
Population Tubulin-Different-Phenotype (%) [7]: 74%
Total Cell Count [7]: 321
Population Apoptotic (%) [8]: 55%
Population Fragmented Nuclei (%) [8]: 5%
Population Healthy Nuclei (%) [8]: 78%
Population Mitochondria Different-Phenotype (%) [8]: 80%
Population Mitotic Cells (%) [8]: 44%
Population Normal (%) [8]: 95%
Population Pyknosed Nuclei (%) [8]: 16%
Population Tubulin-Different-Phenotype (%) [8]: 69%
Total Cell Count [8]: 440
Population Apoptotic (%) [9]: 27%
Population Fragmented Nuclei (%) [9]: 12%
Population Healthy Nuclei (%) [9]: 78%
Population Hoechst High Intensity Objects (%) [9]: 3%
Population Membrane Permeable-Phenotype (%) [9]: 1%
Population Mitochondria Different-Phenotype (%) [9]: 17%
Population Mitotic Cells (%) [9]: 72%
Population Normal (%) [9]: 96%
Population Pyknosed Nuclei (%) [9]: 9%
Population Tubulin-Different-Phenotype (%) [9]: 16%
Total Cell Count [9]: 912
Population Apoptotic (%) [10]: 18%
Population Fragmented Nuclei (%) [10]: 13%
Population Healthy Nuclei (%) [10]: 81%
Population Hoechst High Intensity Objects (%) [10]: 2%
Population Mitochondria Different-Phenotype (%) [10]: 25%
Population Mitotic Cells (%) [10]: 81%
Population Normal (%) [10]: 97%
Population Pyknosed Nuclei (%) [10]: 5%
Population Tubulin-Different-Phenotype (%) [10]: 19%
Total Cell Count [10]: 748
Population Apoptotic (%) [11]: 62%
Population Fragmented Nuclei (%) [11]: 9%
Population Healthy Nuclei (%) [11]: 72%
Population Hoechst High Intensity Objects (%) [11]: 3%
Population Membrane Permeable-Phenotype (%) [11]: 0%
Population Mitochondria Different-Phenotype (%) [11]: 82%
Population Mitotic Cells (%) [11]: 37%
Population Normal (%) [11]: 96%
Population Pyknosed Nuclei (%) [11]: 18%
Population Tubulin-Different-Phenotype (%) [11]: 78%
Total Cell Count [11]: 387
Population Apoptotic (%) [12]: 45%
Population Healthy Nuclei (%) [12]: 79%
Population Hoechst High Intensity Objects (%) [12]: 4%
Population Mitochondria Different-Phenotype (%) [12]: 71%
Population Mitotic Cells (%) [12]: 55%
Population Normal (%) [12]: 95%
Population Pyknosed Nuclei (%) [12]: 10%
Population Tubulin-Different-Phenotype (%) [12]: 63%
Total Cell Count [12]: 593

COc1cc(OC2CCN(C(C)=O)CC2)ccc1C(=O)N1CCC(N2C(=O)OCc3ccccc32)CC1
Population Apoptotic (%) [1]: 28%
Population Fragmented Nuclei (%) [1]: 5%
Population Healthy Nuclei (%) [1]: 83%
Population Hoechst High Intensity Objects (%) [1]: 7%
Population Membrane Permeable-Phenotype (%) [1]: 0%
Population Mitochondria Different-Phenotype (%) [1]: 37%
Population Mitotic Cells (%) [1]: 71%
Population Normal (%) [1]: 92%
Population Pyknosed Nuclei (%) [1]: 11%
Population Tubulin-Different-Phenotype (%) [1]: 26%
Total Cell Count [1]: 477
Population Apoptotic (%) [2]: 48%
Population Healthy Nuclei (%) [2]: 76%
Population Mitochondria Different-Phenotype (%) [2]: 59%
Population Mitotic Cells (%) [2]: 51%
Population Pyknosed Nuclei (%) [2]: 18%
Population Tubulin-Different-Phenotype (%) [2]: 21%
Total Cell Count [2]: 381
Population Apoptotic (%) [3]: 40%
Population Fragmented Nuclei (%) [3]: 9%
Population Healthy Nuclei (%) [3]: 77%
Population Hoechst High Intensity Objects (%) [3]: 8%
Population Membrane Permeable-Phenotype (%) [3]: 0%
Population Mitochondria Different-Phenotype (%) [3]: 57%
Population Mitotic Cells (%) [3]: 60%
Population Normal (%) [3]: 91%
Population Pyknosed Nuclei (%) [3]: 13%
Population Tubulin-Different-Phenotype (%) [3]: 47%
Total Cell Count [3]: 436
Population Apoptotic (%) [4]: 67%
Population Fragmented Nuclei (%) [4]: 4%
Population Healthy Nuclei (%) [4]: 80%
Population Hoechst High Intensity Objects (%) [4]: 6%
Population Mitochondria Different-Phenotype (%) [4]: 77%
Population Mitotic Cells (%) [4]: 32%
Population Normal (%) [4]: 93%
Population Pyknosed Nuclei (%) [4]: 14%
Population Tubulin-Different-Phenotype (%) [4]: 40%
Total Cell Count [4]: 316
Population Apoptotic (%) [5]: 28%
Population Fragmented Nuclei (%) [5]: 9%
Population Healthy Nuclei (%) [5]: 78%
Population Hoechst High Intensity Objects (%) [5]: 4%
Population Membrane Permeable-Phenotype (%) [5]: 2%
Population Mitochondria Different-Phenotype (%) [5]: 25%
Population Mitotic Cells (%) [5]: 71%
Population Normal (%) [5]: 95%
Population Pyknosed Nuclei (%) [5]: 11%
Population Tubulin-Different-Phenotype (%) [5]: 17%
Total Cell Count [5]: 598
Population Apoptotic (%) [6]: 48%
Population Fragmented Nuclei (%) [6]: 7%
Population Healthy Nuclei (%) [6]: 80%
Population Hoechst High Intensity Objects (%) [6]: 6%
Population Membrane Permeable-Phenotype (%) [6]: 0%
Population Mitochondria Different-Phenotype (%) [6]: 40%
Population Mitotic Cells (%) [6]: 51%
Population Normal (%) [6]: 93%
Population Pyknosed Nuclei (%) [6]: 12%
Population Tubulin-Different-Phenotype (%) [6]: 15%
Total Cell Count [6]: 491
Population Apoptotic (%) [7]: 31%
Population Fragmented Nuclei (%) [7]: 8%
Population Healthy Nuclei (%) [7]: 78%
Population Hoechst High Intensity Objects (%) [7]: 3%
Population Membrane Permeable-Phenotype (%) [7]: 0%
Population Mitochondria Different-Phenotype (%) [7]: 44%
Population Mitotic Cells (%) [7]: 68%
Population Normal (%) [7]: 96%
Population Pyknosed Nuclei (%) [7]: 13%
Population Tubulin-Different-Phenotype (%) [7]: 36%
Total Cell Count [7]: 523
Population Apoptotic (%) [8]: 49%
Population Fragmented Nuclei (%) [8]: 7%
Population Hoechst High Intensity Objects (%) [8]: 4%
Population Mitochondria Different-Phenotype (%) [8]: 58%
Population Mitotic Cells (%) [8]: 50%
Population Normal (%) [8]: 95%
Population Pyknosed Nuclei (%) [8]: 14%
Population Tubulin-Different-Phenotype (%) [8]: 29%
Total Cell Count [8]: 393
Population Apoptotic (%) [9]: 20%
Population Fragmented Nuclei (%) [9]: 13%
Population Healthy Nuclei (%) [9]: 78%
Population Hoechst High Intensity Objects (%) [9]: 3%
Population Membrane Permeable-Phenotype (%) [9]: 1%
Population Mitochondria Different-Phenotype (%) [9]: 19%
Population Mitotic Cells (%) [9]: 79%
Population Normal (%) [9]: 96%
Population Pyknosed Nuclei (%) [9]: 8%
Population Tubulin-Different-Phenotype (%) [9]: 13%
Total Cell Count [9]: 902
Population Apoptotic (%) [10]: 33%
Population Fragmented Nuclei (%) [10]: 11%
Population Healthy Nuclei (%) [10]: 80%
Population Hoechst High Intensity Objects (%) [10]: 2%
Population Mitochondria Different-Phenotype (%) [10]: 23%
Population Mitotic Cells (%) [10]: 66%
Population Normal (%) [10]: 97%
Population Pyknosed Nuclei (%) [10]: 7%
Population Tubulin-Different-Phenotype (%) [10]: 12%
Total Cell Count [10]: 655
Population Apoptotic (%) [11]: 36%
Population Fragmented Nuclei (%) [11]: 13%
Population Healthy Nuclei (%) [11]: 78%
Population Hoechst High Intensity Objects (%) [11]: 4%
Population Membrane Permeable-Phenotype (%) [11]: 0%
Population Mitochondria Different-Phenotype (%) [11]: 30%
Population Mitotic Cells (%) [11]: 63%
Population Normal (%) [11]: 95%
Population Pyknosed Nuclei (%) [11]: 8%
Population Tubulin-Different-Phenotype (%) [11]: 21%
Total Cell Count [11]: 813
Population Fragmented Nuclei (%) [12]: 12%
Population Healthy Nuclei (%) [12]: 80%
Population Hoechst High Intensity Objects (%) [12]: 3%
Population Mitochondria Different-Phenotype (%) [12]: 39%
Population Normal (%) [12]: 96%
Population Pyknosed Nuclei (%) [12]: 7%
Population Tubulin-Different-Phenotype (%) [12]: 16%
Total Cell Count [12]: 625

— ChEMBL document CHEMBL5058577, “EUbOPEN Chemogenomics Library 2 (Multiplex)” (2022)
